{
  "source": "ChEMBL document CHEMBL1122945",
  "about": "“Synthesis and antitumor activity of a series of ftorafur analogues: the effect of varying electronegativity at the 1'-position” (J Med Chem, 1985)",
  "key": {"[1]": {"test_system": "P388", "test": "Evaluated for the antitumor activity in the P388 lymphocytic leukemia in female CDF1 mice injected intraperitoneally with 10 E-6 tumor cells dosed for 9 days at 20 mg/kg; no significant activity", "assay_type": "functional, Mus musculus", "conditions": "route intraperitoneal", "in_short": "(§1)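 P388 leukaemia screen run to NIH protocol in female CDF1 mice (~25 g). 1 × 10^6 cells were given ip on day 0, and compounds were dosed on days 1–9. Six mice per group, with 5-FU and fluorodeoxyuridine as positive internal standards. T/C values were calculated, and T/C above 125% counted as significant activity.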"}, "[2]": {"test": "Evaluated in vitro for the Cytotoxic activity in the L1210 cell culture screen at 1 uM Maximum cell kill in a 72-h period", "assay_type": "cell-based", "conditions": "mouse, L1210 cells; read-out: Inhibition", "in_short": "(§2)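 Compounds were suspended or dissolved in sterile 5 mM phosphate-buffered saline, sonicated 3 min, then serially diluted. L1210 cells were kept in suspension culture in RPMI-1640 with 10% fetal calf serum, penicillin and streptomycin at 37 °C, 98% humidity, 5% CO2. Exponentially growing cells (4 × 10^5 cells/mL) were exposed to compound. Read-out was percent inhibition versus control at maximum cell kill within 72 h, N = 9.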"}, "[3]": {"test": "Evaluated in vitro for the Cytotoxic activity in the L1210 cell culture screen at 10 uM Maximum cell kill in a 72-h period", "assay_type": "cell-based", "conditions": "mouse, L1210 cells; read-out: Inhibition", "in_short": "as §2"}, "[4]": {"test_system": "P388", "test": "Average days survival of female CDF1 mice bearing lymphocytic leukemia, when 10 E-6 tumor cells were injected intraperitoneally, dosed for 9 days at 20 mg/kg.", "assay_type": "functional, Mus musculus", "conditions": "route intraperitoneal", "in_short": "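P388 lymphocytic leukemia screen per NIH protocol in female CDF1 mice (~25 g), six per group. 1 × 10^6 cells injected ip on day 0. Compound given at 20 mg/kg on days 1–9. Survival of treated mice recorded and T/C calculated, with T/C above 125% taken as significant. 5-FU and fluorodeoxyuridine served as positive internal standards.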"}, "[5]": {"test": "Evaluated in vitro for the Cytotoxic activity in the L1210 cell culture screen at 100 uM Maximum cell kill in a 72-h period", "assay_type": "cell-based", "conditions": "mouse, L1210 cells; read-out: Inhibition", "in_short": "as §2"}, "[6]": {"test_system": "P388", "test": "Evaluated for the antitumor activity in the P388 lymphocytic leukemia in female CDF1 mice injected intraperitoneally with 10 E-6 tumor cells dosed for 9 days at 20 mg/kg;", "assay_type": "functional, Mus musculus", "conditions": "route intraperitoneal", "in_short": "as §1"}, "[7]": {"test_system": "P388", "test": "Evaluated for the antitumor activity in the P388 lymphocytic leukemia in female CDF1 mice injected intraperitoneally with 10 E-6 tumor cells dosed for 9 days at 20 mg/kg", "assay_type": "functional, Mus musculus", "conditions": "route intraperitoneal", "in_short": "as §1"}, "[8]": {"test": "Evaluated in vitro for the Cytotoxic activity in the L1210 cell culture screen at 100 uM Maximum cell kill in a 72-h period r", "assay_type": "cell-based", "conditions": "mouse, L1210 cells; read-out: Inhibition", "in_short": "as §2"}},
  "data": [
    {"smiles": "O=c1[nH]c(=O)n(C2CCCS2(=O)=O)cc1F", "note": "(configuration not stated)", "values": [
      {"measurement": "T/C", "setting": "[1]", "value": 119, "unit": "%"},
      {"measurement": "cytotoxicity at 72 h, 1 µM", "setting": "[2]", "value": 59.2, "unit": "%"},
      {"measurement": "cytotoxicity at 72 h, 10 µM", "setting": "[3]", "value": 85, "unit": "%"},
      {"measurement": "Average survived", "setting": "[4]", "value": 12.17, "unit": "days"},
      {"measurement": "cytotoxicity at 72 h, 100 µM", "setting": "[5]", "value": 92, "unit": "%"}
    ]},
    {"smiles": "O=C1CCCC1n1cc(F)c(=O)[nH]c1=O", "note": "(configuration not stated)", "values": [
      {"measurement": "cytotoxicity at 72 h, 1 µM", "setting": "[2]", "value": 40, "unit": "%"},
      {"measurement": "T/C", "setting": "[6]", "value": 103, "unit": "%"},
      {"measurement": "cytotoxicity at 72 h, 10 µM", "setting": "[3]", "value": 49.1, "unit": "%"},
      {"measurement": "Average survived", "setting": "[4]", "value": 10.5, "unit": "days"},
      {"measurement": "cytotoxicity at 72 h, 100 µM", "setting": "[5]", "value": 65.5, "unit": "%"}
    ]},
    {"smiles": "O=c1[nH]c(=O)n([C@H]2C[C@H](O)[C@@H](CO)O2)cc1F", "note": "[FLOXURIDINE]", "values": [
      {"measurement": "Average survived", "setting": "[4]", "value": 15.17, "unit": "days"},
      {"measurement": "T/C", "setting": "[7]", "value": 149, "unit": "%"}
    ]},
    {"smiles": "O=c1[nH]c(=O)n(C2CCCS2)cc1F", "note": "(configuration not stated)", "values": [
      {"measurement": "cytotoxicity at 72 h, 1 µM", "setting": "[2]", "value": 16.9, "unit": "%"},
      {"measurement": "cytotoxicity at 72 h, 10 µM", "setting": "[3]", "value": 52.5, "unit": "%"},
      {"measurement": "Average survived", "setting": "[4]", "value": 10.17, "unit": "days"},
      {"measurement": "cytotoxicity at 72 h, 100 µM", "setting": "[5]", "value": 68.5, "unit": "%"},
      {"measurement": "T/C", "setting": "[7]", "value": 100, "unit": "%"}
    ]},
    {"smiles": "O=c1[nH]c(=O)n(C2CCCO2)cc1F", "note": "(configuration not stated) [TEGAFUR]", "values": [
      {"measurement": "cytotoxicity at 72 h, 1 µM", "setting": "[2]", "value": 17.2, "unit": "%"},
      {"measurement": "cytotoxicity at 72 h, 100 µM", "setting": "[8]", "value": 81.8, "unit": "%"},
      {"measurement": "cytotoxicity at 72 h, 10 µM", "setting": "[3]", "value": 67.5, "unit": "%"},
      {"measurement": "Average survived", "setting": "[4]", "value": 10, "unit": "days"},
      {"measurement": "T/C", "setting": "[7]", "value": 98, "unit": "%"}
    ]},
    {"smiles": "O=c1[nH]c(=O)n(C2CCC[S+]2[O-])cc1F", "note": "(configuration not stated)", "values": [
      {"measurement": "cytotoxicity at 72 h, 1 µM", "setting": "[2]", "value": 64.9, "unit": "%"},
      {"measurement": "cytotoxicity at 72 h, 10 µM", "setting": "[3]", "value": 82.9, "unit": "%"},
      {"measurement": "Average survived", "setting": "[4]", "value": 14.5, "unit": "days"},
      {"measurement": "cytotoxicity at 72 h, 100 µM", "setting": "[5]", "value": 84.5, "unit": "%"},
      {"measurement": "T/C", "setting": "[7]", "value": 143, "unit": "%"}
    ]},
    {"smiles": "O=c1[nH]cc(F)c(=O)[nH]1", "note": "[FLUOROURACIL]", "values": [
      {"measurement": "cytotoxicity at 72 h, 1 µM", "setting": "[2]", "value": 79.8, "unit": "%"},
      {"measurement": "cytotoxicity at 72 h, 10 µM", "setting": "[3]", "value": 81.2, "unit": "%"},
      {"measurement": "Average survived", "setting": "[4]", "value": 17.6, "unit": "days"},
      {"measurement": "cytotoxicity at 72 h, 100 µM", "setting": "[5]", "value": 90.3, "unit": "%"},
      {"measurement": "T/C", "setting": "[7]", "value": 173, "unit": "%"}
    ]}
  ]
}
